From ChEMBL document CHEMBL1133744, “Synthesis and biological evaluation of bombesin constrained analogues” (J Med Chem, 2000)

Legend:
[1] = target: Gastrin-releasing peptide receptor (Rattus norvegicus, UniProt P52500); assay: In vitro binding affinity against bombesin / GRP receptors on rat pancreatic acini.
How it was run: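 Male Wistar rat dispersed pancreatic acini (about 1 mg/mL protein) incubated 60 min at 37 °C with 20 pM (3-[125I]iodotyrosyl15)GRP and varying analogue; pellet centrifuged at 10000g, washed twice, counted. Nonspecific binding with 10 μM unlabeled BN. Specific binding as %, mean ± SD of three experiments in duplicate.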

[2] = Binding affinity against BN (bombesin) / GRP receptors in Swiss 3T3 cells; format: cell-based, Mus musculus
How it was run: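 Intact Swiss 3T3 cells (seeded 10⁵/well, 24 h in serum-free medium with 0.2% BSA) incubated 1 h at 22 °C in DMEM/0.2% BSA with 20 pM (3-[125I]iodotyrosyl15)GRP and varying compound; washed with cold PBS/0.2% BSA, NaOH-solubilized, radioactivity counted. Nonspecific binding with 10 μM BN. Duplicates, at least three separate trials.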

[3] = Compound was tested for stimulating [3H]-thymidine accumulation in Swiss 3T3 cells.; format: functional, cell-based; details: Mus musculus, NIH3T3, 24 h
How it was run: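 Swiss 3T3 cells seeded 10⁵/well, 24 h in medium with 0.2% BSA without serum, then 24 h in DMEM/0.2% BSA; treated 24 h at 37 °C with varying analogue alone or with 10^-7 M BN, then 0.5 μCi [3H]thymidine for 2 h; TCA-precipitable radioactivity after NaOH solubilization. Agonism tested up to 10^-6 M.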

Rattus norvegicus = species on record: Rattus norvegicus; assay: Compound was tested for stimulating amylase secretion on rat pancreatic acini.; format: functional, organism-based
How it was run: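 Dispersed pancreatic acini from male Wistar rats (200-300 g), about 1 mg protein/mL, incubated 30 min at 37 °C in HEPES pH 7.4 buffer with 1% BSA; amylase by Phadebas method, expressed as % of maximal BN response. Antagonism: varying analogue with 1 nM BN. Duplicate incubations.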

Chain of Gastrin-releasing peptide receptor (P52500 whole entry): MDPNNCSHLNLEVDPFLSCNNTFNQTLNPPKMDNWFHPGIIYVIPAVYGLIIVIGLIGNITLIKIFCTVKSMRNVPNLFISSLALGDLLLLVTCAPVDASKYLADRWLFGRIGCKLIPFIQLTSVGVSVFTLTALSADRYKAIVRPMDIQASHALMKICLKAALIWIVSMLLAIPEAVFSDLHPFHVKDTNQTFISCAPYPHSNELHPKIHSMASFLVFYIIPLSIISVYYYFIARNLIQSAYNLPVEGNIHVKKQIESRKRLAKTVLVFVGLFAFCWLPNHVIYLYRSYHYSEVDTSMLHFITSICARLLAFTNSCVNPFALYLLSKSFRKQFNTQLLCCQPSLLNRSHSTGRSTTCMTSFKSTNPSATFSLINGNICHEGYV

Row | Structure (SMILES) | Ki [1] [nM] | EC50 [3] [nM] | EC50 (Rattus norvegicus) [nM] | Ki [2] [nM]
1 | CC(C)C[C@H](NC(=O)[C@H](CC(C)C)NC(=O)[C@H](Cc1cnc[nH]1)NC(=O)c1ccccc1NC(=O)[C@H](C)NC(=O)[C@H](Cc1c[nH]c2ccccc12)NC(=O)[C@H](CCC(N)=O)NC(=O)[C@H](N)Cc1ccccc1)C(N)=O | 650 |  |  | 
2 | CC(C)C[C@H](NC(=O)[C@H](CC(C)C)NC(=O)[C@H](Cc1c[nH]cn1)NC(=O)CN1C(=O)[C@@H](NC(=O)[C@H](C)NC(=O)[C@H](Cc2c[nH]c3ccccc23)NC(=O)[C@H](CCC(N)=O)NC(=O)[C@H](N)Cc2ccccc2)N=C(c2ccccc2)c2ccccc21)C(N)=O | 500 |  |  | 
3 | CC(C)C[C@H](NC(=O)[C@H](CC(C)C)NC(=O)[C@H](Cc1c[nH]cn1)NC(=O)CNC(=O)[C@@H](NC(=O)[C@H](C)NC(=O)[C@H](Cc1c[nH]c2ccccc12)NC(=O)[C@H](CCC(N)=O)NC(=O)C(N)Cc1ccccc1)C(C)C)C(N)=O (stereo in doubt) [listing 1 of 3 here] |  | 0.08 | 0.03 | 
4 | CC(C)C[C@H](NC(=O)[C@H](CC(C)C)NC(=O)[C@H](Cc1cnc[nH]1)NC(=O)c1cccc(NC(=O)[C@H](C)NC(=O)[C@H](Cc2c[nH]c3ccccc23)NC(=O)[C@H](CCC(N)=O)NC(=O)[C@H](N)Cc2ccccc2)c1)C(N)=O | 300 |  |  | 
5 | CC(C)C[C@H](NC(=O)[C@H](CC(C)C)NC(=O)[C@H](Cc1cnc[nH]1)NC(=O)c1ccc(NC(=O)[C@H](C)NC(=O)[C@H](Cc2c[nH]c3ccccc23)NC(=O)[C@H](CCC(N)=O)NC(=O)[C@H](N)Cc2ccccc2)cc1)C(N)=O | 2250 |  |  | 
6 | CC(C)C[C@H](NC(=O)[C@H](CC(C)C)NC(=O)[C@H](Cc1c[nH]cn1)NC(=O)CNC(=O)[C@@H](NC(=O)[C@H](C)NC(=O)[C@H](Cc1c[nH]c2ccccc12)NC(=O)[C@H](CCC(N)=O)NC(=O)C(N)Cc1ccccc1)C(C)C)C(N)=O (stereo in doubt) [listing 2 of 3 here] |  |  |  | 6.3
7 | CC(C)C[C@H](NC(=O)[C@H](CC(C)C)NC(=O)[C@H](Cc1cnc[nH]1)NC(=O)CN1CC[C@H](NC(=O)[C@H](C)NC(=O)[C@H](Cc2c[nH]c3ccccc23)NC(=O)[C@H](CCC(N)=O)NC(=O)[C@H](N)Cc2ccccc2)C1=O)C(N)=O | 225 |  |  | 
8 | CC(C)C[C@H](NC(=O)[C@H](CC(C)C)NC(=O)[C@H](Cc1c[nH]cn1)NC(=O)CNC(=O)[C@@H](NC(=O)[C@H](C)NC(=O)[C@H](Cc1c[nH]c2ccccc12)NC(=O)[C@H](CCC(N)=O)NC(=O)C(N)Cc1ccccc1)C(C)C)C(N)=O (stereo in doubt) [listing 3 of 3 here] | 3.2 |  |  | 

Continued, in another order:

Row | Ki [1] [nM] | EC50 [3] [nM] | EC50 (Rattus norvegicus) [nM] | Structure (SMILES) | Ki [2] [nM]
9 | 5.2 |  |  | COC(=O)[C@H](CC(C)C)NC(=O)[C@H](Cc1c[nH]cn1)NC(=O)CN1CCCC[C@H](NC(=O)[C@H](C)NC(=O)[C@H](Cc2c[nH]c3ccccc23)NC(=O)[C@H](CCC(N)=O)NC(=O)[C@H](N)Cc2ccccc2)C1=O | 2
10 | 127 |  |  | CC(C)C[C@@H](NC(=O)[C@H](Cc1c[nH]cn1)NC(=O)CN1CCCC[C@H](NC(=O)[C@H](C)NC(=O)[C@H](Cc2c[nH]c3ccccc23)NC(=O)[C@H](CCC(N)=O)NC(=O)[C@H](N)Cc2ccccc2)C1=O)C(=O)NO | 53
11 | 1.8 | 0.2 | 0.05 | CC(C)C[C@H](NC(=O)[C@H](CC(C)C)NC(=O)[C@H](Cc1c[nH]cn1)NC(=O)CN1CCCC[C@H](NC(=O)[C@H](C)NC(=O)[C@H](Cc2c[nH]c3ccccc23)NC(=O)[C@H](CCC(N)=O)NC(=O)CCc2ccc(O)cc2)C1=O)C(N)=O | 2
12 | 3.1 |  |  | COC(=O)[C@H](CC(C)C)NC(=O)[C@H](Cc1c[nH]cn1)NC(=O)CN1CCCC[C@H](NC(=O)[C@H](C)NC(=O)[C@H](Cc2c[nH]c3ccccc23)NC(=O)[C@H](CCC(N)=O)NC(=O)CCc2ccc(O)cc2)C1=O | 1.2
13 | 13 |  |  | CC(C)C[C@@H](NC(=O)[C@H](Cc1c[nH]cn1)NC(=O)CN1CCCC[C@H](NC(=O)[C@H](C)NC(=O)[C@H](Cc2c[nH]c3ccccc23)NC(=O)[C@H](CCC(N)=O)NC(=O)CCc2ccc(O)cc2)C1=O)C(=O)NO | 11
14 | 9 |  |  | CCCCC(O)[C@@H](CC(C)C)NC(=O)[C@H](Cc1c[nH]cn1)NC(=O)CN1CCCC[C@H](NC(=O)[C@H](C)NC(=O)[C@H](Cc2c[nH]c3ccccc23)NC(=O)[C@H](CCC(N)=O)NC(=O)[C@H](N)Cc2ccccc2)C1=O (some centres undefined) | 2
15 | 3.8 |  |  | CCCCC(O)[C@@H](CC(C)C)NC(=O)[C@H](Cc1c[nH]cn1)NC(=O)CN1CCCC[C@H](NC(=O)[C@H](C)NC(=O)[C@H](Cc2c[nH]c3ccccc23)NC(=O)[C@H](CCC(N)=O)NC(=O)CCc2ccc(O)cc2)C1=O (some centres undefined) | 0.8
16 | 1.7 | 0.02 | 0.22 | CC(C)C[C@H](NC(=O)[C@H](CC(C)C)NC(=O)[C@H](Cc1c[nH]cn1)NC(=O)CN1CCCC[C@H](NC(=O)[C@H](C)NC(=O)[C@H](Cc2c[nH]c3ccccc23)NC(=O)[C@H](CCC(N)=O)NC(=O)[C@H](N)Cc2ccccc2)C1=O)C(N)=O | 1
